Experimental data as given in the RNAGym collection of RNA variant scans (doi:10.1126/science.aae0568).
Variants at the floor of the assay were thinned out.

B1: tRNA (parent)
chain: GUUCCGUUGGCGUAAUGGUAACGCGUCUCCCUCCUAAGGAGAAGACUGCGGGUUCGAGUCCCGUACGGAACG

Variants of: B1
Test: yeast fitness relative to wild type (ratio to wild type); higher = fitter; tRNA-Arg(CCU), competitive growth, 37 C, YPD
In short: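 The tRNA-Arg(CCU) gene variants were made by chemical synthesis with a 3% per-site mutation rate at 69 sites and inserted at the native genomic locus of Saccharomyces cerevisiae. After pooling, the strains were competed in YPD at 37°C for 24 hours in six parallel replicates. Gene amplicons from the start population and each end population were read by 100-nucleotide paired-end sequencing, and Darwinian fitness relative to wild type was taken from genotype frequency changes. Genotypes needed ≥ 100 starting reads, and estimates < 0.5 were set to 0.5.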

| Variant | yeast fitness |
| --- | --- |
| GUUCCGUUGGAGUAAUGGUAACGGGUCUCCCUCCUAAGGAGAAGACUGUGGGUUCGAGUCCCGUACGGAACG | 0.588 |
| GUUCGGUUGGCGUAAUGGUAACGCGUCUCUCUCCUAAGGAGAAGACUGCGGGUUCGAGUCCCGUUCGGAACG | ≤ 0.5 |
| GUUCAGUUGGCGUAACGGUAACGCGUCUCCCUCCUAAGGAGAAGACUGCGGGUUCGAGGCCCGUACGGAACG | ≤ 0.5 |
| GUUCCGUUGGCGUAAUGGUAACACGUCUCCCUCCUAAGGAGACGACUGCGGGUUCGAGUCCCGUAGGGAACG | ≤ 0.5 |
| GUUCCGUUGGCGUAAUGGUUACGCGUCUCCCUCCUAUGGACAAGAGUGCGGGUUCGAGUCCCGUACGGAACG | ≤ 0.5 |
| GUUCCGUUGGCCUAAUGGUAACGCGACUCCCUAGUAAGGAGAAGACUGCGGGUUCGAGUCCCGUACGGGACG | ≤ 0.5 |
| GUUCCGUAGGCGUAAUGGUAACGCGUCUCCGUCUUAAGGAGAAGACUGCGGGUUUGAAUCUCGUACGGAACG | ≤ 0.5 |
| GUUCCGUUGGCGUAAUGGUAACGUGUCUUCCUCCUAAGGAGAAGACUGGGGGUUCGAGUCCCGUACGGAACG | ≤ 0.5 |
| GUUCCGUUGGCGUAAUGGUAACGCGUCUCCCUCCUAAGGAGAACACUGCGGGUUCGAGUCCCGUACGGUACG | 0.895 |
| GUUACGUUGGUGUAAUGGUAACGCGUCUCCCUCGUAAGGAGAAGACUGCGGGUUCGAGUCCAGUACGGAACG | 0.748 |
| GUUCCGUUGGCGUAAUGGUAACGCAUCUCCCUCCUAAGGAAAAGACUGCGGCUUCGAGUCCCGUACGGAACG | ≤ 0.5 |
| GUUCCGUUGGCAUUAUGGUAACGCGUCUCUCUCCUAAGGAGAAGACUGCGGGUUCGAGUCCCGUACGGAACG | ≤ 0.5 |
| GUUCCGUUGGCGUAAUGGUAACGCGUCUCCCUCCUAAGGAGAAGACUGCGGGUUCGAGUCCCGUAUGGAUCG | 0.923 |
| GUCCCGUUGGCGUAAUGGUAACGCGUCUCCCUCCUAAGGAGACGACUGCGGGUUCGAGUCCCGUACGGAACG | 1.04 |
| GUUCCGUUGGCGUAAUGGUAACGCGUCUCCCUCCUAAGGAGAAGACUGCGGGUUCGAGUCCCAUACGGACCG | 0.973 |
| GUUCCGUUGGCGUAAUGAUAACGCGUCUCUCUCCUAAGGGGAAGACUGCGGGUUCGAGUCCCGUACGCAACG | ≤ 0.5 |
| GUUCCGUUGGCGUAAUGGUAACGCGUCUCUCUCCUAAGGAGAAGACUGUGGGUACGAGUCCCGUACGGAACG | ≤ 0.5 |
| GUUCCGUUGGCGUAAUGGUAACGGGUCUCCCUCCUAAGGAGAAGACUGCCGGUUCGAGUCCCGUACGGAGCG | ≤ 0.5 |
| GUUCCGUUGGCGUAAUGGUAACGCGUCUCCCUCCUAAGGAGAAGACUGCGGCUUCGAGUCCCGUACGGAGCG | 0.637 |
| GUUCCGUUGGCGCAAUGGUAACGCCUCGCCCUCCUAAGGAGAAGACUGCGGGUUCGAAUGCCGUACGGAACG | 0.622 |
| GUUCCGUUGGCGUAAUGGUAACGCGUCUCCCUCCUAAGGAGAAGACAGUGGGUUCGAGUCCCGUACGGAACG | 0.913 |
| GUUCCGUUGGCGUAAUGGUAACGCGUCUCCAUCCUAAGGCGAAGACUGCGGAUUCGAGUCCCGUACGCAACG | ≤ 0.5 |
| GUUCCGUUGGCGUAAGGGUAACGCGUCUUCCUCCUAAGGAGAAGAUUGCGGGUUCGAGUCCCGUACCGUACG | 0.521 |
| GUACCGUUGGAGUAAUGGUAACGCGUCUCCCUUCUAAGGAGAAGACUGCGGGUUCGAGUCCCGUACGGAACG | 0.502 |
| GUUCCGUUGGUGUAAUGGUAACGCGUCUCCCUCCUAAGGAGAAGGCUGCGGCUUCGAGUCCCGUACGGAACG | ≤ 0.5 |

| Variant | yeast fitness |
| --- | --- |
| GUUCCGUUGGCGUAAUGGUAACGCGUCUCCCUCCUAUGGAGGAGUCUGCGGGUUCGAGUCCCGUACCGAACG | ≤ 0.5 |
| GUCCCGUUGGGGUAAUGGUAACGCGUCUCCCUCGUCAGGAGAAGACUGCGGAUUCGAGUGCCGUACGGAACG | ≤ 0.5 |
| GUUCCGUUGGCCUAAUGGUAACGCGUCUCCCUCCUAAGGAGAGGACUGCGGGUUCGAGUCUCGUACGGAACG | ≤ 0.5 |
| GAUCCGUUGGCGUAAUGGUAACACGUCUGCCUCCUAAGGAGAAGACUGCGGGUUCGAGUCCCGUACGGAUCG | 0.541 |
| GUUCCGUUGAAGUAAUGGUAACGCGUCUCCCUCCUAAGGAGAAGACUGCGGGUUCGAGUCCCGUACCGAACG | ≤ 0.5 |
| GUUACGUUAGCGUAAUGGUAAAGCGUGUCCCUCCUAAGGAGAAGACUGCGGGUACGAGUCCCGUACGGAACG | ≤ 0.5 |
| GUUCCGUUGGCGUAAUGGUCACGCGUCUCCCUCCUAAGGAGAAGACUCCGGGUUCGGGUCCCAUACGGAACG | ≤ 0.5 |
| GUACCGUUGGCGUGAUGGUAACGCGUCUCCCUCCUAAGGAGAAGACUGCGGGUUCGAAUCCCGUACGGAACG | 0.883 |
| GUUGCGUUGGCGUAGUAGUAACGCGUCUCCCUCAUAAGGAGAAGACUGCGGGUUCGAGUCCCGUACGGAACG | ≤ 0.5 |
| GUUCCGUUGGCGUAAUGGUAACGCGUCUCCCUCCUCAGGAGAAGACUCCGGGUGCGAGUCCCGUACGGAACG | ≤ 0.5 |
| GUUCCGUUGGCGUAAUGGUUAUGCGUCUCCCUCCUAAGGAGAAGACUGCGGGUUCGAGUCCCGUACGGAACG | 0.716 |
| GUUCCGUUGGCGUAAGGGUAACGUGUCUCCCUCCUAAGGAGAAGACUGGGGGUUCGAGUCCCGUAUGGAACG | ≤ 0.5 |
| GUUCCGUCGGCGUAAUGGUAACGCGUCUCCCUCCUAAGGAGCAGACUGCGGGUUCGAGUCCCGUACGGAACG | 0.857 |
| GUUCCAUUGGCGUUAUGGUAACGCGUCUCCCUCCUAAGGAGAAGACUGCGGAUUCGAGUCCCCUACGGAACG | ≤ 0.5 |
| GUUCCGUUGGCGUAAAGGAAACGCGUCUCCCUCCUAAGGAGAAGAUUGCGGGUUCGAGUCGCGUACGGAACG | 0.571 |
| GAUCCCUUGGCGUCAUGGUAACGCGUCUCCCUCCUAAGGAGAAGACUGCGGGUUCGAGUCCCGUACGGAACG | ≤ 0.5 |
| GUUAUGUUGGCGUAAUGGUAACGCGUCUCCCUCCUAAGCAGCAGACUGCGGGUUCGAGUCCCGUACGGAACG | ≤ 0.5 |
| GUUCGGUUGGCGUAAUGGUAACGCGUCUCCCUCCUAAGGAGAAGACCGCGGGUUCGAGUCCCGUAUGGAACG | 0.627 |
| GUUCCGUUGGCGUAAUGGUAACGCGUCUCCCUCCUAUGGAGAAAACUGCGGGUUCGAGUCCCGUUCGGAACG | ≤ 0.5 |
| GUUCCGUUAGCGUAAUGAUACCGCGUCUUCCUCCUAAGGAGAAGACUGCGGGUUCGACUCCCGUAGGGAACG | ≤ 0.5 |
| GUUCCGUUGGCCUAUUGGUAACGAGUCUCCCUCCUAAGGAGAAGACUCCGGGUUCGAGUCUCGUACGGAACG | ≤ 0.5 |
| GUACCGUUGGCGUAAUGGUAACGCGUCUCCCUCCUAACGACAAGACUGCGGGUUCGAGUCCCGUGCGGAACG | 0.78 |
| GUUCGGUUGGCGCAAUGGUACCGCGUCUCCCUCCUAAGGAGAAGACUGCGGGUUCGUGUCCCGUUCGCAACG | ≤ 0.5 |
| GUUCCGUUCGCCUAAUGGUAACGCGUCUCCCUUCAAAGGAGAAGACUGCGGGUUCGAGUCCCGUACGGAACG | ≤ 0.5 |
| GUUCUGUUGGCGUAAUGGUAAAGCGUCUCCCACCUAAGGAGAAGACUGCGGGUUCGAGUGCCGUACGGAACG | ≤ 0.5 |

| Variant | yeast fitness |
| --- | --- |
| GUUCCGUUGGCGUAAUGGUAACGCGUCUGCCUCCUAAGGAGAAGACUGGCGGUUCGAGUCCGGUACGGUACG | 0.506 |
| GUUCCGUUGGCGUAAUGGUAACGCGUCUCCCUCCUAAGGAGAAGACUGUGGGUUCGUCUCCCGUACGGAACG | ≤ 0.5 |
| GUUCCGUUGGCGUAAUGGUAACGCGUCUCCCUCCUAAGGAGUAGACUGCGGGUUCGAGUCGCGUCGGGAACG | 0.89 |
| GUUCCGUUGGCAUAAUGGUAACACGUCGCCCUCCUAAGGAGAAGACUGUGGGUUCCAGUCCCGUUCGGAACG | 0.526 |
| GUUCCGUCGGCGUAAUGGUAACGCGUCUCCCUCCUAAGGAGAAGACUGCAGGUUCGAGUCCCGUACGGAUCG | 0.736 |
| GUUCCGUUGGCGUAAUGGUAACGCGUCUCCCUCCUAAGGAGAAAACUGCGGGUUCGGGUCCCGUACGGAACG | 0.688 |
| GUUCCGUUGGCGUAAGGGUGACGCGUCUCCCUCCUAAGGAGAAGACUGCGGGUUCGAGUCCCGUACGGCACG | 0.749 |
| GUUCCGUUGGUGUAAUGGUAACGCGUCUCCCGCCUAAGGAGAAGACUGCGGGUACGAGUCCCGUACCGAACG | ≤ 0.5 |
| GUUCCGUUGGCGUAAUGGAAACGCGUCUCCCUCCUAAGGAGAAGGCUGCGGGUUCGAGUCCCGUACGCAACG | ≤ 0.5 |
| GUUCCGUUGGCGUAAUGGUAACGCGUCUCCCUCCUAAGGAGAAGACUGCGGGUUCGAGUCCUGUACCGAACG | 0.917 |
| GUUCCGUUGGCGUGAUGGUAACGCGUCUCCCUCCUAAGGAGAAGACUGCGGGUUGGCGUCCCGUACGGAACG | 0.598 |
| GUUCCGUUGGCGUAAUGCUAACGCGUCUCCGUCCUAAGGAGAACACUCCGGGUUCGAGUCCCGUAUGGAACG | ≤ 0.5 |
| GUUCCGUUGGCGUAUUGGUAACGAAUCUCCCUCCUAAGGAGAAGACCGCGGCUUCGAGUCGCGUACGGAACG | ≤ 0.5 |
| GUUCAGUUGGCGUAAUAGUAACGCGUCUCCCUCCUAAGGAGAAGAAUGCGGGUUAGAGUCCCGUACGGAACG | ≤ 0.5 |
| GUUCCGAUCGCGUAAUCGUAACGCGUCUCCCUCCUAAGGAGAAGACUACGGGUUCGAGUCCCAUACGGAACG | 0.584 |
| GUUCCGUUGGCGUAAUGGUAACGCGUCUGCCUCAUAGGGAGAAGACUGCGGGUUCGAGUCCCGUACGGAACG | ≤ 0.5 |
| GUUCCGUUGGCAUAAUGCUAACGCGUCUCCCUCCUAAGGAGUAGACUGCGGGUUCGAGUCCCGUACGGAGCG | 0.598 |
| GUGGCGUUGGCGUAAUGGUAACGCGUCUCCCUCCUAAGGAGAAGACUGCGGGUUCGAGUCCCGUACGGACCG | ≤ 0.5 |
| GUUCCGUUGGCGUAAUGGUAACGCGUCUCCCUCCUGAGGAGAAGCCUGCGGGUUCGAGUCUCGUACGGAACG | 0.76 |
| GUUCCGUUGGCGUAAUGGUAACGCGUCUCCCCCCUAAGGAGAAGACUCCGGGUUCAAGUCCCGUACGGAACG | ≤ 0.5 |
| GUUCCGUUGGCGUAAUGGUAACACGUCUCUCUCCCAAGGAGAAGACUCCGGGUUCGAGACCCGUAUGGAACG | 0.526 |
| GUUCCGUUGGCGUAAUGGUAACGCGUCUCCCUCCUAAGGAGAAGACUGCGGGUUAGAGUCCCGCACGGAACG | 0.623 |
| GUUCCGUUGGCGUAAUGGUAACGCGUCUCCCUCCUAAGGAGAAGACUGCGGGUUCGAGACCCGUAAGGAACG | 0.63 |
| GUUCUGUUGGUGUUAUGGUAACGCGUCUCCCUCCUAAGGAGAAGACUGCGGGUUCGAGUCCCGUACGGAACG | 0.57 |
| GUUCCGUUGGCGUAAUGGUAACGCGCCUCCCUCCUAAGGAGGAGACUGCGGGUUCGAGUCCCGUACGGAACG | 1.08 |
